Reference: article PMC6499389 (European journal of medicinal chemistry, 2019)
Like-named read-outs stand apart in the source and are kept apart here. Values belong to the compound of their own block, whether it stands above or below them.

What was measured:
hTopo I = target: T1, hTopo I (Homo sapiens, UniProt P11387); test: Relaxation assay for hTopo I; assay type: biochemical; details: for fold lower activity (loss in hTopo I inhibition) than 217: relative to 217; for fold lower activity (loss in hTopo I inhibition) than 217 / fold lower activity (loss in hTopo I inhibition) than 5a: from relaxation assay IC50; for fold lower activity (loss in hTopo I inhibition) than 5a: relative to 5a
T1 sequence (P11387 1-765): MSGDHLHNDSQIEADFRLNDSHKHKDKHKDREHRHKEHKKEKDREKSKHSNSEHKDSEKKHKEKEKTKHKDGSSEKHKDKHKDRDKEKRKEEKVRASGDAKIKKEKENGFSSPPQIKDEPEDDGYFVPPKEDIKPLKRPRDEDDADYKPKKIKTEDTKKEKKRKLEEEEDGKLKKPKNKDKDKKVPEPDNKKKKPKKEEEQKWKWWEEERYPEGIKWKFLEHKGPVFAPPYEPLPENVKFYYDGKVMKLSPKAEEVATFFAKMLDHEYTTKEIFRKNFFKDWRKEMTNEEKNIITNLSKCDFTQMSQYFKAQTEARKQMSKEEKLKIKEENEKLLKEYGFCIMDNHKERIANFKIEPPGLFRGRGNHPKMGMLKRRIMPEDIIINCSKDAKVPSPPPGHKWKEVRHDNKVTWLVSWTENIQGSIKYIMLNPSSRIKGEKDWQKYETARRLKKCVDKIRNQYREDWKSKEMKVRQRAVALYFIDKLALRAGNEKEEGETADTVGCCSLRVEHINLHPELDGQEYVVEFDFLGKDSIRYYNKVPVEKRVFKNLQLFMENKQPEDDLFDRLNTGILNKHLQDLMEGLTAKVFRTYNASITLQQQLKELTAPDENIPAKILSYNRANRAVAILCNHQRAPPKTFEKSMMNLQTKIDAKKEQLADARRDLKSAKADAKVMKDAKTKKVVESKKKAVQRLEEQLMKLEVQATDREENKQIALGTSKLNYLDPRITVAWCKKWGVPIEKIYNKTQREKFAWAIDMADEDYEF
How it was run: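 Supercoiled pBR322 (0.3 μg) was relaxed by 1 unit of commercial human Topo I. Buffer: 50 mM Tris-HCl pH 7.5, 100 mM NaCl, 10 mM MgCl2, 1 mM DTT, 50 μg/ml BSA, plus varied test compound concentrations. Incubation was 15 min at 37°C, stopped with 25 mM EDTA. Products ran on 1.2% agarose, 2 V/cm, 15 h, TAE, then were ethidium-stained and imaged. IC50 came from band quantification.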

calf thymus DNA (Ct-DNA) [1] = details: ref Previous studies; cited from earlier work
[2] = tested on: colon cancer (HT-29) xenograft; details: HT-29 xenograft model, mice; cited from earlier work
calf thymus DNA (Ct-DNA) [3] = test: DNA binding assay; details: several ratios of DNA to FQ
[4] = tested on: 27-bp sequence d(CCTTACGTGCATAGTCATTCATGACCG) of dsDNA; test: DNA binding assay; details: compound 25 μM

Compound: COc1c(N2CC[C@@H](N)C2)c(F)cc2c(=O)c(C(=O)O)cn(Cc3ccc(-c4ccccc4)cc3)c12 [226/4d, (R)-1-([1,1′-biphenyl]-4-ylmethyl)-7-(3-aminopyrrolidin-1-yl)-6-fluoro-8-methoxy-4-oxo-1,4-dihydroquinoline-3-carboxylic acid]
fold lower activity (loss in hTopo I inhibition) than 217 (hTopo I): more than 3 fold

Compound: CNC(=O)c1cn(Cc2ccc(-c3ccccc3)cc2)c2c(OC)c(N3CC[C@@H](CN)C3)c(F)cc2c1=O [242/3a, (S)-1-([1,1′-biphenyl]-4-ylmethyl)-7-(3-(aminomethyl)pyrrolidin-1-yl)-6-fluoro-8-methoxy-N-methyl-4-oxo-1,4-dihydroquinoline-3-carboxamide]
fold lower activity (loss in hTopo I inhibition) than 217 (hTopo I): 3- to 7 fold

Compound: N[C@@H]1CCN(c2cc3c(cc2F)c(=O)c(C(=O)O)cn3Cc2ccc(-c3ccccc3)cc2)C1 [117/5g, (R)-1-([1,1′-biphenyl]-4-ylmethyl)-7-(3-aminopyrrolidin-1-yl)-6-fluoro-4-oxo-1,4-dihydroquinoline-3-carboxylic acid]
fold lower activity (loss in hTopo I inhibition) than 5a (hTopo I): 4 fold

Compound: CCn1cc(C(=O)O)c(=O)c2cc(F)c(N3CCNCC3)cc21 [Norfloxacin]
bathochromic shift upon addition of Ct-DNA (calf thymus DNA (Ct-DNA) [1]): an observed bathochromic shift
fluorescence quenching upon addition of Ct-DNA (calf thymus DNA (Ct-DNA) [1]): significant quenching

Compound: COc1c(N2CC[C@@H](CN)C2)c(F)cc2c(=O)c(C(=O)O)cn(Cc3ccc4ccccc4c3)c12 [Compound 227]
inhibition of proliferation of colon cancer in vivo [2]: exhibited activity but was not as effective as 217

Compound: CN[C@@H]1CCN(c2cc3c(cc2F)c(=O)c(C(=O)O)cn3Cc2ccc(-c3ccccc3)cc2)C1 [118/5h, (R)-1-([1,1′-biphenyl]-4-ylmethyl)-6-fluoro-7-(3-(methylamino)pyrrolidin-1-yl)-4-oxo-1,4-dihydroquinoline-3-carboxylic acid]
fold lower activity (loss in hTopo I inhibition) than 5a (hTopo I): 2 fold

Compound: NC[C@@H]1CCN(c2ccc3c(=O)c(C(=O)O)cn(Cc4ccc(-c5ccccc5)cc4)c3c2)C1 [086B/6a, (S)-1-([1,1′-biphenyl]-4-ylmethyl)-7-(3-(aminomethyl)pyrrolidin-1-yl)-4-oxo-1,4-dihydroquinoline-3-carboxylic acid]
fold lower activity (loss in hTopo I inhibition) than 5a (hTopo I): ~4 fold
fold lower activity than its cognate C6-fluorine analog 7a (hTopo I; relative to 7a as printed): 4 fold

Compound: CN[C@@H]1CCN(c2c(F)cc3c(=O)c(C(=O)O)cn(Cc4ccc(-c5ccccc5)cc4)c3c2OC)C1 [228/4e, (R)-1-([1,1′-biphenyl]-4-ylmethyl)-6-fluoro-8-methoxy-7-(3-(methylamino)pyrrolidin-1-yl)-4-oxo-1,4-dihydroquinoline-3-carboxylic acid]
fold lower activity (loss in hTopo I inhibition) than 217 (hTopo I): about 2 fold

Compound: O=C(O)c1cn(Cc2ccc(-c3ccccc3)cc2)c2cc(N3CC4CNCC4C3)c(F)cc2c1=O (stereo not drawn) [089/5l, 1-([1,1′-biphenyl]-4-ylmethyl)-6-fluoro-7-(hexahydropyrrolo[3,4-c]pyrrol-2(1H)-yl)-4-oxo-1,4-dihydroquinoline-3-carboxylic acid]
fold lower activity (loss in hTopo I inhibition) than 5a (hTopo I): 2 fold

Compound: O=C(O)c1cn(Cc2ccc(-c3ccccc3)cc2)c2cc(N3C[C@H]4CCNC[C@H]4C3)c(F)cc2c1=O [091/5k, 1-([1,1′-biphenyl]-4-ylmethyl)-6-fluoro-7-((3aS,7aS)-hexahydro-1H-pyrrolo[3,4-c]pyridin-2(3H)-yl)-4-oxo-1,4-dihydroquinoline-3-carboxylic acid]
fold lower activity (loss in hTopo I inhibition) than 5a (hTopo I): 4 fold
fold more active than 5f (hTopo I; relative to C7 N-methyl AMP analog 5f): ~3 fold

Further lines, with some results ahead:

IC50 (hTopo I): > 200 µM
Compound: O=C(O)c1cn(Cc2ccc(-n3cccn3)cc2)c2cc(NC[C@@H]3CCNC3)c(F)cc2c1=O [298B/9e, (R)-1-(4-(1H-pyrazol-1-yl)benzyl)-6-fluoro-4-oxo-7-((pyrrolidin-3-ylmethyl)amino)-1,4-dihydroquinoline-3-carboxylic acid]

fold improvement of hTopo I inhibition compared to 9a (hTopo I; relative to 9a): 2 fold
Compound: O=C(O)c1cn(Cc2ccc(-n3cccn3)cc2)c2cc(N3C[C@H]4CCNC[C@H]4C3)c(F)cc2c1=O [300B/9c, 1-(4-(1H-pyrazol-1-yl)benzyl)-6-fluoro-7-((3aS,7aS)-hexahydro-1H-pyrrolo[3,4-c]pyridin-2(3H)-yl)-4-oxo-1,4-dihydroquinoline-3-carboxylic acid]

fold lower activity (loss in hTopo I inhibition) than 217 (hTopo I): 2 fold
Compound: COc1c(N2CC[C@@H](CN)C2)c(F)cc2c(=O)c(C(=O)O)cn(Cc3ccc(-c4ccc(F)cc4)cc3)c12 [277/7c, (S)-7-(3-(aminomethyl)pyrrolidin-1-yl)-6-fluoro-1-((4′-fluoro-[1,1′-biphenyl]-4-yl)methyl)-8-methoxy-4-oxo-1,4-dihydroquinoline-3-carboxylic acid]

fold lower activity (loss in hTopo I inhibition) than 217 (hTopo I): ≥ 7 fold
Compound: COc1c(N2CC[C@@H](CN)C2)c(F)cc2c(=O)c(C(=O)O)cn(Cc3ccc(-n4cccn4)cc3)c12 [292B/7a, (S)-1-(4-(1H-pyrazol-1-yl)benzyl)-7-(3-(aminomethyl)pyrrolidin-1-yl)-6-fluoro-8-methoxy-4-oxo-1,4-dihydroquinoline-3-carboxylic acid]

fold lower activity (loss in hTopo I inhibition) than 217 (hTopo I): ≥ 7 fold
Compound: COc1c(N2CC[C@@H](CN)C2)c(F)cc2c(=O)c(C(=O)O)cn(Cc3cc(-c4ccccc4)no3)c12 [294B/7b, (S)-7-(3-(aminomethyl)pyrrolidin-1-yl)-6-fluoro-8-methoxy-4-oxo-1-((3-phenylisoxazol-5-yl)methyl)-1,4-dihydroquinoline-3-carboxylic acid]

fold lower activity (loss in hTopo I inhibition) than 217 (hTopo I): 3- to 7 fold
Compound: COc1c(N2CC[C@@H](CN)C2)c(F)cc2c(=O)c(C(N)=O)cn(Cc3ccc(-c4ccccc4)cc3)c12 [251/3b, (S)-1-([1,1′-biphenyl]-4-ylmethyl)-7-(3-(aminomethyl)pyrrolidin-1-yl)-6-fluoro-8-methoxy-4-oxo-1,4-dihydroquinoline-3-carboxamide]

bathochromic shift upon addition of 27-bp dsDNA [4]: a bathochromic shift was not observed
Compound: COc1c(N2CC[C@@H](CN)C2)c(F)cc2c(=O)c(C(=O)O)cn(Cc3ccc(-c4ccccc4)cc3)c12 [Compound 217]
fluorescence quenching upon addition of Ct-DNA (calf thymus DNA (Ct-DNA) [3]): Modest fluorescence quenching
bathochromic shift upon addition of Ct-DNA (calf thymus DNA (Ct-DNA) [3]; fluoroquinolone 25 μM, Ct-DNA 0 or 400 μM): no bathochromic shift was observed
inhibition of proliferation of colon cancer in vivo [2]: inhibited the proliferation of colon cancer in vivo as well as fluorouracil
fluorescence quenching upon addition of 27-bp dsDNA ([4]; dsDNA 0–200 μM, n=3): quenched in a concentration-dependent manner
